The source of these data is PubChem BioAssay AID617 (SRMLSC, 2007).

Usually IC50 stands for the midpoint of a concentration-inhibition curve.

Molecules are shown by their SMILES.

The subject of this experiment is E. coli BW25113 ΔtolC growth inhibition, OD615. The experiment is described as follows: E. coli ΔtolC antibacterial growth inhibition – strain BW25113 ΔtolC::kan, dose response (AID 617). In outline: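 system = E. coli BW25113 tolC deletion strain (ΔtolC::kan), whole bacterial cells | technique = optical density (absorbance) at 615 nm | dosing = compounds in serially diluted dose-response series | times = bacterial growth with compound for 20 h, 37 °C | evaluation = growth-inhibition IC50 from four-parameter logistic curve, bounds set to 0% and 100%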
On to `O=C(CSc1n[nH]c(-c2ccco2)n1)N1c2ccccc2Sc2ccccc21`, for which the concentration for half-maximal inhibition (IC50) was 9.51 µM. For `CCSc1nnc(NC(=O)c2ccccn2)s1`, the IC50 was 4.66 µM. On to `Cc1ccc(C)n1-n1c(C)nc2sc3c(c2c1=O)CCCCC3`, for which the IC50 was 69.2 µM. The same measure for `CSc1ccc(S(=O)(=O)Nc2ccc(N3CCOCC3)c(Cl)c2)cc1`: 6.56 µM; for `Cc1nc2nc(COc3ccccc3)[nH]n2c(=O)c1Cc1ccccc1`: 1.32 µM. The same measure for `CN(C)S(=O)(=O)N(Cc1ccc(Br)cc1)c1ccccc1`: 12.9 µM; for `COc1ccc(Oc2cn[nH]c2-c2ccc(O)cc2O)cc1`: 7.86 µM.

Consider `COc1ccc(CN(Cc2cc3cc4c(cc3[nH]c2=O)OCO4)C(=O)NC2CCCCC2)cc1`, for which the IC50 is 20.2 µM.

On to `CC1=CC(C)(C)N(C(=O)c2ccc(F)cc2)c2cc3c(cc21)OCO3`, for which the half-inhibitory concentration (IC50) was 12.7 µM.

Turning to `CN1CCN(c2c(F)cc3c(=O)c(C(=O)O)cn4c3c2SCC4)CC1`, the IC50 was 0.91 µM. The same measure for `Cc1ccc(OCc2nc(C#N)c(NCc3ccc4c(c3)OCO4)o2)cc1`: 6.03 µM; for `CCCCN1C(=O)NC(=O)C2(Cc3c(nc4c(C)cccn4c3=O)N3CCc4ccccc4C32)C1=O` (stereo unspecified): 3.2 µM. The same measure for `O=C(c1cccc(F)c1)N1CCN(C(=O)c2cc(-c3ccc(Cl)cc3Cl)on2)CC1`: 9.75 µM; for `Cc1nc2c(-c3ccccc3)c(C)[nH]n2c(=O)c1Cl`: 3.59 µM.

Take `O=C1OC(c2ccc(O)cc2)(c2ccc(O)cc2)c2ccccc21`: the IC50 was 4.01 µM. The same measure for `O=C(NC1CCCC1)c1sc(=S)n2c1[nH]c(=O)c1ccccc12`: 0.56 µM.

Regarding `Cc1cccc(N2CCN(C(=O)c3cn(C)c(=O)c4c3c3ccccc3n4C)CC2)c1C`, the IC50 is 16 µM. Regarding `O=C(NCc1ccco1)c1sc(=S)n2c1[nH]c(=O)c1ccccc12`, the IC50 was 1.26 µM. The same measure for `COC(=O)c1cc(C(=O)CSc2nc(C)cc(C)n2)ccc1O`: 4.31 µM. The same measure for `C=CCc1cc(C)ccc1OCC(O)CN1CCN(c2ccccc2)CC1` (stereo unspecified): 17 µM; for `CCC(CC)c1nnc(NC(=O)c2c(-c3ccccc3)noc2C)s1`: 19.8 µM; for `CCNc1nc(SCc2ccccc2)nc(N2CCOCC2)n1`: 17.8 µM. Turning to `Clc1ccc(Cn2ncc3c(NCc4ccco4)ncnc32)c(Cl)c1`, the IC50 was 53.4 µM.

With `CCC1CCCCN1C(=O)c1cc(-c2ccc(Cl)c(Cl)c2)on1` (stereo unspecified), the IC50 was 10.3 µM. The same measure for `COc1ccc(-c2nc3oc4cc(OC)ccc4c(=O)c3c(=O)n2Cc2ccco2)cc1`: 2.33 µM; for `CC1CN(c2nc3c(c(=O)n(Cc4ccc(Cl)c(Cl)c4)c(=O)n3C)n2C)CC(C)O1` (stereo unspecified): 20.4 µM. The same measure for `Oc1cccc(Nc2nc(NCC3CCCO3)c3ccccc3n2)c1` (stereo unspecified): 4.68 µM. The same measure for `COc1ccc2nc(NC(=O)C3COc4ccccc4O3)sc2c1` (stereo unspecified): 14.5 µM; for `Oc1ccc(Br)cc1-c1nc2cnccn2c1NC1CCCC1`: 10.5 µM; for `Cc1ccc(Cl)cc1N1CCN(C(=O)COc2ccc(S(=O)(=O)NC(C)C)cc2)CC1`: 10.6 µM. As to `CCOC(=O)c1cc2sc(C)cc2n1C(C)C(=O)OCC` (stereo unspecified), the IC50 is 60.6 µM.
